Test results reported in publication PMC4059610 (Cell, 2014).

Legend:
WRC = settings: ref Nakao et al., 2008, Tai et al., 2010 (PCDH10, PCDH19), Bernadskaya et al., 2012, Stavoe et al., 2012 (DCC), 2012 (ROBO1), Karpushev et al., 2011 (ENaC); cited from earlier work
WRC (2MBP-ΔWRC) = test: MBP pull-down by immobilized 2MBP-ΔWRC; type: binding, human; settings: data not shown
Method in brief: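 Bait was immobilized 2MBP-ΔWRC, either wild type or the AW form (R106A/G110W in Abi2). It was mixed on affinity beads with a 5- to 10-fold excess of GST-tagged receptor cytoplasmic tails, purified by glutathione affinity chromatography with or without ion exchange and size exclusion. Beads were incubated and washed, then eluted with maltose. Retained proteins were seen on Coomassie-stained gels.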

[1] = test system: 2MBP-ΔWRC / GST-hPCDH10 CT interaction; test: Competition of 2MBP-ΔWRC pull-down of PCDH10 CT; type: binding, human; settings: Fig. 1D
Method in brief: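 Immobilized 2MBP-ΔWRC bait was mixed on affinity beads with a 5- to 10-fold excess of GST-tagged PCDH10 cytoplasmic tail prey, with wild-type WIRS peptide or T8A/F9A mutant peptide as competitor. After incubation and washing, bound proteins were eluted with maltose.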

WRC / Arp2/3 complex = test: Arp2/3-mediated pyrene-actin assembly assay; type: biochemical; settings: minimal WIRS peptide; 100 nM WRC217, Fig. 5A
endogenous WRC = test: GST-PCDH10 CT pull-down of endogenous WRC from mouse brain lysate; type: binding; settings: 100 μM WIRS peptide, Fig. 6A
Method in brief: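 Immobilized GST-PCDH10 cytoplasmic tail was incubated with mouse brain lysate on glutathione affinity beads. Competitor was buffer or 100 μM WIRS peptide, either wild type or T8A/F9A mutant. Beads were washed and bound proteins eluted with reduced glutathione. Retained endogenous WRC was detected by Western blot.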

[2] = test system: endogenous PCDH10/WRC interaction; test: Co-immunoprecipitation of WRC; type: binding; settings: 5 mM WIRS peptide, anti-WAVE1, mouse brain lysate, n = 7, p = 0.00003, Fig. 6B

Substance: DCC: netrin receptor
- Previously shown interaction with the WRC, biochemical or genetic (WRC): previously shown to interact with the WRC biochemically or genetically

Substance: FAT2: protocadherin FAT2, WIRS motif only found in human, mouse and chicken
- Binding to WRC in vitro using its WIRS motif (WRC (2MBP-ΔWRC)): binds the WRC in vitro using its WIRS motif

Substance: WIRS peptide: peptide containing the conserved sequence RSFSTFGKE of PCDH10 (WRC interacting receptor sequence)
- Blocking of PCDH10 CT binding to 2MBP-ΔWRC [1]: blocked this interaction
- Effect on Rac1 stimulation of WRC activity (WRC / Arp2/3 complex): had no effect on Rac1 stimulation
- Blocking of GST-PCDH10 CT pull-down of endogenous WRC (endogenous WRC): completely blocked the interaction
- Effect on co-immunoprecipitation of PCDH10 with WRC [2]: weakened
